According to paper PMC4934660 (Investigational new drugs, 2014):

Experiments:
[1] = system: TNF-related apoptosis-inducing ligand (TRAIL); test: Intracellular staining, TRAIL in AsPC-1; format: cell-based, human; settings: 2.4 μM, 6 hours, flow cytometry, average of 3 experiments, vs vehicle
[2] = system: A549 NFκB-luc cell line; test: Cytotoxicity in A549/NFκB-luc reporter cell line; format: cell-based; settings: 6 hours treatment
Outline: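 A549 cells stably carrying an NFκB-driven luciferase reporter, kept in DMEM with 10% FBS, penicillin/streptomycin and 100 μg/mL hygromycin B. Plated at 5 x 10^4 cells/well and allowed to adhere. Given 100 ng/ml TNF-α plus test compound (serial dilutions 0.00013–5 μg/mL) or vehicle for 6 h. Detergent-lysed; lysate equilibrated 30 min with ethidium bromide; fluorescence read at ex 340/em 590 nm.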

[3] = system: PANC-1; test: TUNEL, PANC-1; format: cell-based, human; settings: 2.4 μg/mL, 24 hours (method), flow cytometry, average of 3 experiments
Outline: (§1)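 Cells (BxPC-3 and PANC-1 in complete RPMI with 10% FBS; MIA PaCa-2 in DMEM with 5% horse serum plus 10% FBS) were seeded at 500,000 per 6-well well and adhered overnight. They received 2.4 μg/mL test compound or vehicle for 24 h, then were trypsinized, fixed (4% paraformaldehyde) and ethanol-permeabilized. TdT/fluorescein-12-dUTP labelling ran 60 min at 37°C, stopped with 20mM EDTA. Flow cytometry, 20,000 events; Student's t test vs vehicle.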

[4] = system: MIA PaCa2; test: TUNEL, MIA PaCa-2; format: cell-based, human; settings: 2.4 μg/mL, 24 hours (method), flow cytometry, average of 3 experiments
Outline: as §1

[5] = system: BxPC-3; test: TUNEL, BxPC-3; format: cell-based, human; settings: 2.4 μg/mL, 24 hours (method), flow cytometry, average of 3 experiments
Outline: as §1

[6] = system: TLR-3; test: Intracellular staining, TLR-3 in AsPC-1; format: cell-based, human; settings: 2.4 μM, 6 hours, flow cytometry, average of 3 experiments, vs vehicle
[7] = system: phosphorylated (active) NFκB p65 (pS529); test: Intracellular staining, phosphorylated NFκB p65; format: cell-based, human; settings: AsPC-1; 2.4 μg/mL; 6 hours; flow cytometry; vs vehicle control; average of 3 experiments; student's T test
Outline: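 AsPC-1 cells were treated 6 h with 2.4 μg/mL test compound or vehicle control. After trypsinization, 4% paraformaldehyde fixation and ice-cold ethanol permeabilization, cells were stained directly 1 h RT with PE-conjugated mouse anti-NFκB p65 (pS529) or mouse IgG isotype; no secondary. Gates were set against the isotype. Flow cytometry, 20,000 events; Student's t test vs vehicle, mean of 3 experiments.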

[8] = system: MIA PaCa-2; test: Markers of apoptosis; format: cell-based, human; settings: 2.4 μg/mL, with the assays used
Outline: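 Caspase-3/7 luminescence. MIA PaCa-2 cells in DMEM with 5% horse serum and 10% FBS. 10,000 cells/well, adhered overnight, then given 2.4 μg/mL test compound or vehicle for 1, 3, 6 or 24 h. Equal volume of pro-luminescent DEVD substrate added, 30–60 min at RT with shaking, luminescence read. Expressed as fold over vehicle; Student's t test.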

[9] = system: TLR-1; test: Intracellular staining, TLR-1 in AsPC-1; format: cell-based, human; settings: 2.4 μM, 6 hours, flow cytometry, average of 3 experiments, vs vehicle
[10] = system: IKKα; test: Intracellular staining, IKKα in AsPC-1; format: cell-based, human; settings: 2.4 μM, 6 hours, flow cytometry, average of 3 experiments, vs vehicle
[11] = system: HUVEC cells; test: Endothelial tube formation assay; format: cell-based; settings: single experiment, preliminary, data not shown
[12] = system: IRAK; test: Intracellular staining, IRAK in AsPC-1; format: cell-based, human; settings: 2.4 μM, 6 hours, flow cytometry, average of 3 experiments, vs vehicle
[13] = system: IL-8; test: IL-8 ELISA, AsPC-1; format: cell-based, human; settings: 2.4 μg/mL, 6 hours, compared to controls, significant, average of 3 experiments
[14] = system: TNFAIP3; test: Intracellular staining, TNFAIP3 in AsPC-1; format: cell-based, human; settings: 2.4 μM, 6 hours, flow cytometry, average of 3 experiments, vs vehicle
[15] = system: phosphorylated cyclin D1 Thr 286; test: Intracellular staining, phosphorylated cyclin D1 in AsPC-1; format: cell-based, human; settings: 2.4 μM, 6 hours, flow cytometry, average of 3 experiments, not statistically significant (student's T test)
Outline: (§2)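 AsPC-1 cells (complete RPMI, 10% FBS, 37°C, 5% CO2) were exposed 6 h to test compound or vehicle control. They were trypsinized, fixed in 4% paraformaldehyde and permeabilized with ice-cold ethanol. Unconjugated primary antibody to the phospho-epitope (or rabbit IgG isotype) was applied 1 h RT, then PE-conjugated secondary 30 min RT. Flow cytometry, 20,000 events; Student's t test vs vehicle on the mean of 3 experiments.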

[16] = system: phosphorylated Fos Ser 32; test: Intracellular staining, phosphorylated Fos in AsPC-1; format: cell-based, human; settings: 2.4 μM, 6 hours, flow cytometry, average of 3 experiments, vs vehicle
[17] = system: phosphorylated Elk; test: Intracellular staining, phosphorylated Elk in AsPC-1; format: cell-based, human; settings: 2.4 μM, 6 hours, flow cytometry, average of 3 experiments, vs vehicle
[18] = system: phosphorylated GSK3β Ser9; test: Intracellular staining, phosphorylated GSK3β in AsPC-1; format: cell-based, human; settings: 2.4 μM, 6 hours, flow cytometry, average of 3 experiments, not statistically significant (student's T test)
Outline: as §2

[19] = system: phosphorylated Jun Ser73; test: Intracellular staining, phosphorylated Jun in AsPC-1; format: cell-based, human; settings: 2.4 μM, 6 hours, flow cytometry, average of 3 experiments, vs vehicle
[20] = system: phosphorylated Akt Ser 473; test: Intracellular staining, phosphorylated AKT in AsPC-1; format: cell-based, human; settings: 2.4 μM, 6 hours, flow cytometry, average of 3 experiments, not statistically significant (student's T test)
Outline: as §2

COc1ccc(/C=C/CCCC[C@H](C)[C@H](O)[C@@H](O)[C@H]2NC(=O)CC3(O)NC(=O)CC3NC(=O)C[C@@H](O)CNC(=O)CN(C)C(=O)[C@@H](Cc3c(C(=O)O)[nH]c4ccccc34)NC(=O)CNC(=O)[C@H]2O)cc1 (some centres unmarked) [microsclerodermin A]
Change in expression, TRAIL [1]: No significant changes | Cytotoxicity in reporter cell line (in words) [2]: little or no cytotoxicity | Apoptosis (TUNEL DNA fragmentation) [3]: induced statistically significant apoptosis | DNA fragmentation (TUNEL) [4]: not detected | Apoptosis (TUNEL DNA fragmentation) [5]: induced statistically significant apoptosis | Change in expression, TLR-3 [6]: No significant changes | Levels of phosphorylated (active) NFκB p65 (pS529) [7]: significantly reduced | Markers of apoptosis [8]: no markers of apoptosis were seen | Change in expression, TLR-1 [9]: No significant changes | Change in protein level, IKKα [10]: no changes at the protein level | Endothelial tube formation [11]: decreased tube formation | Change in expression, IRAK [12]: No significant changes | Increase in IL-8 production [13]: about 2.5 fold | Change in protein level, TNFAIP3 [14]: no changes at the protein level | Level of phosphorylated cyclin D1 [15]: increased | Level of phosphorylated Fos [16]: statistically significantly upregulated | Change in expression, phosphorylated Elk [17]: No significant changes | Level of phosphorylated (inactive) GSK3β [18]: increased | Level of phosphorylated Jun [19]: statistically significantly upregulated | Level of phosphorylated AKT [20]: increased
